Data from ChEMBL document CHEMBL1143122, “Novel analogs of D-e-MAPP and B13. Part 1: synthesis and evaluation as potential anticancer agents” (Bioorg Med Chem, 2008).

What was measured:
[1] = system: MCF7; assay: Antiproliferative activity against human MCF7 cells after 48 hrs; assay type: functional, cell-based; details: MCF7, 48 h
[2] = system: MCF7; assay: Drug level in human MCF7 cells at 10 uM per 10^6 cells after 0.5 hrs; assay type: ADME, cell-based; details: mcf7, 0.5 h
How it was run: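 MCF7 cells kept in RPMI 1640 with 10% fetal calf serum at 37 °C, 5% CO2, then treated with 10 μM analog. Intracellular analog measured over time by HPLC-MS in positive-ion MRM mode. Quantified against calibration curves made by spiking an artificial matrix with standards plus internal standard, using analyte/IS peak-area ratios and linear regression. Reported as pmol per 1×10^6 cells.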

Structure (SMILES)	IC50 [1]	Drug uptake [2]
CCCCCCCCCCCCNC(=O)N[C@@H](C)[C@H](O)c1ccccc1	> 10 µM	
CCCCCCCCCCCCN[C@H](C)[C@@H](O)c1ccccc1	9 µM	
CCCCCCCCCCCCCC(=O)N[C@H](CO)[C@H](O)c1ccc(NC(=O)CCCCC[n+]2ccccc2)cc1.[Br-]	20 µM	800 pmol
CCCCCCCCCCCCNC(=O)N[C@@H](CO)[C@@H](O)c1ccc([N+](=O)[O-])cc1	> 10 µM	
CCCCCCCCCCCCCC(=O)N[C@H](CO)[C@H](O)c1ccc([N+](=O)[O-])cc1	14 µM	
CCCCCCCCCCCCNC(=O)N[C@H](CO)[C@H](O)c1ccc([N+](=O)[O-])cc1	> 10 µM	

Second part, the compound after the results:

IC50 [1]	Drug uptake [2]	Structure (SMILES)
> 10 µM		CCCCCCCCCCCCCC(=O)N(C)[C@H](C)[C@@H](O)c1ccccc1
> 10 µM		CCCCCCCCCCCCCC(=O)N(C)[C@@H](C)[C@H](O)c1ccccc1
> 10 µM		CCCCCCCCCCCCCC(=O)N(C)[C@@H](C)[C@@H](O)c1ccccc1
> 10 µM		CCCCCCCCCCCCNC(=O)N[C@H](C)[C@@H](O)c1ccccc1
> 10 µM		CCCCCCCCCCCCCC(=O)N(C)[C@H](C)[C@H](O)c1ccccc1
30 µM		CCCCCCCCCCCCCC(=O)N[C@H](C)[C@@H](O)c1ccccc1
